Measured values: ChEMBL document CHEMBL1144934, “Efficacious and orally bioavailable thrombin inhibitors based on a 2,5-thienylamidine at the P1 position: discovery of N-carboxymethyl-d-diphenylalanyl-l-prolyl[(5-amidino-2-thienyl)methyl]amide” (J Med Chem, 2003)
“And” between values parts separate entries of the source, which are not always exact repeats. Identical values can stand only once.

Experiments:
[1] = Half life of compound (t 1/2) was evaluated at 20 mg/kg after postoral dosing in monkey; format: functional, organism-based; set-up: dose 20 mg/kg
[2] = Half life of compound was determined after intravenous dosing at 10 mg/kg in rat; format: ADME, organism-based; set-up: dose 10 mg/kg, route intravenous; settings: in vivo
Outline: (§1)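 Male Sprague–Dawley rats (250–300 g), femoral artery and vein cannulated under light ether anesthesia; after recovery, 10 mg/kg given via femoral vein. Arterial blood sampled at 0, 1, 5, 15, 30, 60, 90, 120, 180, 240 min, collected into heparinized tubes, deproteinized with 2 volumes methanol, centrifuged; supernatant analyzed by HPLC (0.1% TFA/acetonitrile 81:19).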

Homo sapiens [3] = organism: Homo sapiens
Rattus norvegicus [4] = assay: In vivo inhibition of thrombus formation in thromboplastin-induced deep vein thrombosis (DVT) rat model after iv bolus dosing at 1 mg/kg; format: functional
[5] = Time of maximum plasma concentration of compound in monkey at 5 mg/kg was determined; format: functional, organism-based; set-up: dose 5 mg/kg
[6] = Area under curve (AUC) was determine after intravenous dosing at 2 mg/kg in monkey; format: functional, organism-based; set-up: dose 2 mg/kg
[7] = Maximal plasma concentration in monkeys after 20 mg/kg oral dose; settings: cynomolgus monkey
[8] = biological target: Thrombin & trypsin (Homo sapiens) (UniProt P00734+P07477+P07478+P35030); assay: Selectivity of compound was determined between thrombin and human trypsin; format: protein assay
Serine protease 1 = biological target: T1, Serine protease 1 (Bos taurus, UniProt P00760); assay: In vitro inhibition constant (Ki) against […] trypsin was determined
T1 sequence (P00760 whole entry): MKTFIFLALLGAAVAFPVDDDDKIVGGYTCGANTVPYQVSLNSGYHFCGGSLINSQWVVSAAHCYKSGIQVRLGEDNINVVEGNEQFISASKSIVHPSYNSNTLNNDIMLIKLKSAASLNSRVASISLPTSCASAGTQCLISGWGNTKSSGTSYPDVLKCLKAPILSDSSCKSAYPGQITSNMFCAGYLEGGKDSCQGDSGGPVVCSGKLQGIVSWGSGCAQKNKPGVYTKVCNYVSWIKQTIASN

Canis lupus familiaris [9] = assay: Area under curve (AUC) was determine after intravenous dosing at 2.5 mg/kg in dog
[10] = Selectivity of compound was determined between thrombin and human plasmin
Trypsin = Trypsin (Homo sapiens, UniProt P07477+P07478+P35030); assay: In vitro inhibition constant (Ki) against human trypsin was determined; format: protein assay
[11] = Clearance was determined after intravenous dosing at 2 mg/kg in monkey; format: functional, organism-based; set-up: dose 2 mg/kg
[12] = In vitro metabolic stability was determined using liver S9 fraction from dog at initial concentration of 20 uM; format: ADME, Canis lupus familiaris; settings: read-out: Recovery
Outline: (§2)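 Liver S9 (9000g supernatant of homogenate in Tris-acetate pH 7.4, KCl, EDTA) from rat, dog, monkey (pooled, n = 2) or human (n = 2); 20 µM final compound with NADPH generating system and S9 6.72 mg/mL in 100 mM phosphate pH 7.4, 37 °C. Samples methanol-deproteinized, HPLC; recovery after 30 min reported; no-NADPH control.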

Rattus norvegicus [13] = organism: Rattus norvegicus; assay: Ex vivo concentration of inhibitor to double the activated clotting time was measured in rat plasma; format: functional
[14] = Half life of compound (t 1/2) was evaluated at 5 mg/kg after postoral dosing; format: functional, organism-based; set-up: dose 5 mg/kg
[15] = biological target: Thrombin and coagulation factor X (Homo sapiens) (UniProt P00734+P00742); assay: Selectivity of compound was determined between thrombin and human factor Xa; format: protein assay
Thrombin and coagulation factor X (Homo sapiens), sequence (P00742 whole entry, looked up, other chains not shown): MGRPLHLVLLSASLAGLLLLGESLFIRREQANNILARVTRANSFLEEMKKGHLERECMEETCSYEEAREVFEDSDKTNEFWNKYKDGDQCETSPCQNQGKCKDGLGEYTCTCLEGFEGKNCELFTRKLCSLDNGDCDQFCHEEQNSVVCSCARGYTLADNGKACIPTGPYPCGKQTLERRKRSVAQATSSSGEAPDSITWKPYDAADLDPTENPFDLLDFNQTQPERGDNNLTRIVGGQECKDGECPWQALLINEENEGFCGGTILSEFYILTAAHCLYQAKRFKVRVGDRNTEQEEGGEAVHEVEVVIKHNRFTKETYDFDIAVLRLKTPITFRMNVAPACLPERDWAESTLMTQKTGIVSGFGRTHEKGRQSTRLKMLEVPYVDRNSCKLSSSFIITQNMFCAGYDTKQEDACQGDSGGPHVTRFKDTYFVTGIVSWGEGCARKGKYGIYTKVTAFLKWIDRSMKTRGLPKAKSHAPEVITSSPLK

[16] = Clearance value was determined after intravenous dosing at 2.5 mg/kg; format: functional, organism-based; set-up: dose 2.5 mg/kg
[17] = Area under curve (AUC) was determine after oral dosing at 20 mg/kg in monkey
[18] = Half life of compound (t 1/2) was evaluated at 2 mg/kg after intravenous dosing in monkey; format: functional, organism-based; set-up: dose 2 mg/kg
Coagulation factor X = Coagulation factor X (Homo sapiens, UniProt P00742); assay: In vitro inhibition constant (Ki) against human Coagulation factor X was determined
Coagulation factor X, sequence (P00742 41-179 limits assumed): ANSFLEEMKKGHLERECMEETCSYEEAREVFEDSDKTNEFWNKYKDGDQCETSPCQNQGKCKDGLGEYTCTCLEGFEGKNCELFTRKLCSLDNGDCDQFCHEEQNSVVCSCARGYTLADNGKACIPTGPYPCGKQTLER
Coagulation factor X, sequence (P00742 235-488 limits assumed): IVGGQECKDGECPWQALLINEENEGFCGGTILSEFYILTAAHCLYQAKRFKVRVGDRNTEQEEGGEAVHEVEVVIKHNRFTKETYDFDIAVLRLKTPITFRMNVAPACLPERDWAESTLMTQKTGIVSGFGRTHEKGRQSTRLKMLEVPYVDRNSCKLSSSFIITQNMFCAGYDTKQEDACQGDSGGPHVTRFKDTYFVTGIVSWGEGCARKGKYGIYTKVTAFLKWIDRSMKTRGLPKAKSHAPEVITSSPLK

[19] = Steady state volume of distribution (Vdss) was determined after intravenous dosing at 10 mg/kg in rat; format: ADME, organism-based; set-up: dose 10 mg/kg, route intravenous; settings: in vivo, read-out: Vdss; outline: as §1
[20] = In vitro metabolic stability was determined using liver S9 fraction from monkey at initial concentration of 20 uM; format: ADME, subcellular; settings: simiiformes, read-out: Recovery; outline: as §2
Homo sapiens [21] = organism: Homo sapiens; assay: (§3) In vitro metabolic stability was determined using liver S9 fraction from human at initial concentration of 20 uM; format: ADME; settings: 20 µM; outline: as §2
[22] = as §3; format: ADME; settings: liver S9 fraction, read-out: Recovery; outline: as §2
[23] = Clearance value was determined after intravenous dosing at 10 mg/kg in rat; format: ADME, organism-based; set-up: dose 10 mg/kg, route intravenous; settings: in vivo; outline: as §1
Canis lupus familiaris [24] = assay: Bioavailability of compound (F %) was evaluated at 5 mg/kg in dog; format: functional, organism-based
[25] = Half life of compound (t 1/2) was evaluated at 2.5 mg/kg after intravenous dosing; format: functional, organism-based; set-up: dose 2.5 mg/kg
Primates = assay: Bioavailability of compound(F %) was evaluated at mg/kg in Monkey; format: functional, organism-based
[26] = Area under curve (AUC) was determine after postoral dosing at 5 mg/kg in dog; format: functional, organism-based; set-up: dose 5 mg/kg
[27] = Steady state volume of distribution (Vdss) was evaluated at 2 mg/kg after intravenous dosing in monkey; format: functional, organism-based; set-up: dose 2 mg/kg
[28] = Area under curve (AUC) was determined after intravenous dosing at 10 mg/kg in rat; format: ADME, organism-based; set-up: dose 10 mg/kg, route intravenous; settings: in vivo; outline: as §1
Rattus norvegicus [29] = organism: Rattus norvegicus; assay: In vitro concentration of inhibitor to double the activated partial thromboplastin time was evaluated in rat; format: functional
Outline: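 Rat plasma mixed with inhibitor and an equal volume of aPTT reagent (Platelin LS), incubated 5 min at 37 °C, then 100 μL of 25 mM CaCl2 added. Clotting time read on an automatic coagulometer. Value taken as the inhibitor concentration that doubles aPTT.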

[30] = Selectivity of compound was determined between thrombian and human t-PA
[31] = test system: thrombin (Homo sapiens) & trypsin (Bos taurus); assay: Selectivity of compound was determined between thrombin and bovine trypsin
[32] = Steady state volume of distribution (Vdss) was evaluated at 2.5 mg/kg after intravenous dosing; format: functional, organism-based; set-up: dose 2.5 mg/kg
[33] = Bioavailability in rat; format: ADME, organism-based; settings: in vivo
Rattus norvegicus [34] = assay: Ex vivo activated clotting time was measured in rat plasma at 1 mg/kg; format: functional
[35] = Maximal plasma concentration in dogs after 5 mg/kg oral dose; format: ADME, organism-based, Canis lupus familiaris; set-up: dose 5 mg/kg, route oral; settings: dog
[36] = biological target: Tissue-type plasminogen activator (Homo sapiens, UniProt P00750); assay: In vitro inhibition constant (Ki) against human Tissue type plasminogen activator was determined
Tissue-type plasminogen activator, sequence (P00750 whole entry): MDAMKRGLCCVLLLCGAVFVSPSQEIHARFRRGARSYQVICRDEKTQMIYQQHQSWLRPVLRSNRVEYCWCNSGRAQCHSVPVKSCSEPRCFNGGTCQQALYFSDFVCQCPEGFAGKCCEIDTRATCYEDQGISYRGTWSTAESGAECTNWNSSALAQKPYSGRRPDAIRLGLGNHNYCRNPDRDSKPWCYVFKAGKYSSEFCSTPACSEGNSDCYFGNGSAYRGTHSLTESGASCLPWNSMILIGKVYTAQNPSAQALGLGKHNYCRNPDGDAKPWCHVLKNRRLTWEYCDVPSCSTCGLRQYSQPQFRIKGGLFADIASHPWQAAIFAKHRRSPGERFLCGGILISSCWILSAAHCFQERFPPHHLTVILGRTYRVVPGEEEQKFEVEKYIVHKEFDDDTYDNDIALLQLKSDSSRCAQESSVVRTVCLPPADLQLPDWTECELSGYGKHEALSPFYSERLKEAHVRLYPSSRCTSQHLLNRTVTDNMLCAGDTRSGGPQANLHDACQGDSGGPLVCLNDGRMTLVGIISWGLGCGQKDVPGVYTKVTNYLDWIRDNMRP

Plasminogen = Plasminogen (Homo sapiens, UniProt P00747); assay: In vitro inhibition constant (Ki) against human plasmin was determined
Plasminogen, sequence (P00747 97-580 limits assumed): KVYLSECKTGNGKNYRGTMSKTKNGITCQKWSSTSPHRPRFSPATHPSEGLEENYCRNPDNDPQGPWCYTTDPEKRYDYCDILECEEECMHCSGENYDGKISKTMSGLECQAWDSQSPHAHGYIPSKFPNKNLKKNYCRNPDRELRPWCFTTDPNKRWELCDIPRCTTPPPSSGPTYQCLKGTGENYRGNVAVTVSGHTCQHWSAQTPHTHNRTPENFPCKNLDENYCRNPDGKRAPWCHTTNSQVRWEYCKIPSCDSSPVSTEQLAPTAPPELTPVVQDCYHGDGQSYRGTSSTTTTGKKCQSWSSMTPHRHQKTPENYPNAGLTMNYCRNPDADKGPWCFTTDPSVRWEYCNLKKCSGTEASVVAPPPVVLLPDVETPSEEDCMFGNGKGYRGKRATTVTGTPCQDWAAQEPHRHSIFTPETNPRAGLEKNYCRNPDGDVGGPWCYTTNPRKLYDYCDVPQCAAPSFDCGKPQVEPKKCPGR
Plasminogen, sequence (P00747 581-810 limits assumed): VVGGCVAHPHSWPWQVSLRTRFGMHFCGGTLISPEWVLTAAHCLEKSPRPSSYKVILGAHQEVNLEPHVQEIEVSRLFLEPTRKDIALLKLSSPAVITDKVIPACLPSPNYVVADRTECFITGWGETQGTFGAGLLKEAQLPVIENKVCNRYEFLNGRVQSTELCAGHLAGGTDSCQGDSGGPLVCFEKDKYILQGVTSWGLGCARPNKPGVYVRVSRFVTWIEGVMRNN

[37] = Area under curve (AUC) was determine after intravenous dosing at 10 mg/kg; format: ADME, organism-based; set-up: dose 10 mg/kg, route intravenous; settings: in vivo
Prothrombin = Prothrombin (Homo sapiens, UniProt P00734); assay: In vitro inhibition constant (Ki) against human thrombin

Question: With `N=C(N)c1ccc(CNC(=O)[C@@H]2CCCN2C(=O)[C@H](NCC(=O)O)C(c2ccccc2)c2ccccc2)s1` as the molecule, how does the T1/2 [1] read?
Answer: 58 min

Question: And the half-life [2]?
Answer: 47 min

Question: And the APTT (Homo sapiens [3])?
Answer: 0.23 µM

Question: And the inhibition in vivo at 1 mg/kg (Rattus norvegicus [4])?
Answer: 100%

Question: And the Tmax [5]?
Answer: 30 min and 90 min

Question: And the AUC [6]?
Answer: 3420 ng·h/mL

Question: And the Cmax [7]?
Answer: 2100 ng/mL

Question: And the Selectivity [8]?
Answer: 20

Question: And the Ki (Serine protease 1)?
Answer: 0.003 µM

Question: What about the AUC (Canis lupus familiaris [9]) of the same molecule?
Answer: 7620 ng·h/mL

Question: What about the Selectivity [10] of the same molecule?
Answer: > 10000

Question: What about the Ki (Trypsin) of the same molecule?
Answer: 0.0003 µM

Question: And the CL (mL.min-1.kg-1) [11]?
Answer: 9.8

Question: And the remaining at 20 µM [12]?
Answer: 99%

Question: What about the “Concentration to double activated clotting time” value (Rattus norvegicus [13]) of the same molecule?
Answer: 0.85 µM

Question: And the T1/2 [14]?
Answer: 68 min

Question: And the Selectivity [15]?
Answer: > 10000

Question: And the CL (mL.min-1.kg-1) [16]?
Answer: 5.9

Question: What about the AUC [17] of the same molecule?
Answer: 5150 ng·h/mL

Question: What about the T1/2 [18] of the same molecule?
Answer: 23 min

Question: What about the Ki (Coagulation factor X) of the same molecule?
Answer: 2.25 µM

Question: What about the Vd [19] of the same molecule?
Answer: 0.258 L/kg

Question: What about the remaining at 20 µM [20] of the same molecule?
Answer: 83%

Question: What about the Recovery (Homo sapiens [21]) of the same molecule?
Answer: 95%

Question: What about the remaining at 20 µM [22] of the same molecule?
Answer: 95%

Question: And the clearance [23]?
Answer: 9.6 mL/min/kg

Question: And the bioavailability (Canis lupus familiaris [24])?
Answer: 42%

Question: And the T1/2 [25]?
Answer: 54 min

Question: What about the bioavailability (Primates) of the same molecule?
Answer: 15%

Question: What about the AUC [26] of the same molecule?
Answer: 6050 ng·h/mL

Question: What about the Vdss [27] of the same molecule?
Answer: 0.23 L/kg

Question: And the AUC [28]?
Answer: 17600 ng·h/mL

Question: And the APTT (Rattus norvegicus [29])?
Answer: 0.97 µM

Question: And the Selectivity [30]?
Answer: > 10000

Question: And the Selectivity [31]?
Answer: 200

Question: What about the Vdss [32] of the same molecule?
Answer: 0.223 L/kg

Question: What about the bioavailability [33] of the same molecule?
Answer: 43%

Question: And the ACT (Rattus norvegicus [34])?
Answer: 12

Question: What about the Cmax [35] of the same molecule?
Answer: 3800 ng/mL

Question: What about the Ki [36] of the same molecule?
Answer: 0.433 µM

Question: And the Ki (Plasminogen)?
Answer: 7.4 µM

Question: For `N=C(N)c1csc(CNC(=O)[C@@H]2CCCN2C(=O)[C@H](NCC(=O)O)C(c2ccccc2)c2ccccc2)n1`, which half-life [2] is on record?
Answer: 50 min

Question: And the Vd [19]?
Answer: 0.189 L/kg

Question: And the clearance [23]?
Answer: 6 mL/min/kg

Question: What about the AUC [37] of the same molecule?
Answer: 29100 ng·h/mL

Question: And the Ki (Prothrombin)?
Answer: 0.00064 µM

Question: And the bioavailability [33]?
Answer: 21%
